From PubChem BioAssay AID463076 (The Scripps Research Institute Molecular Screening Center, 2010) come the findings set out here.

One may read the IC50 as the point on the concentration scale where inhibition reaches its midpoint.

Molecules are shown by their SMILES. Calls of active or inactive are those of the source.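 How the source made its calls: active means compounds blocking FLT3 kinase activity with IC50 at or below 1000 nM; inactive means IC50 above 1000 nM.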

Sequence of Receptor-type tyrosine-protein kinase FLT3 (Homo sapiens) (P36888 whole entry, looked up): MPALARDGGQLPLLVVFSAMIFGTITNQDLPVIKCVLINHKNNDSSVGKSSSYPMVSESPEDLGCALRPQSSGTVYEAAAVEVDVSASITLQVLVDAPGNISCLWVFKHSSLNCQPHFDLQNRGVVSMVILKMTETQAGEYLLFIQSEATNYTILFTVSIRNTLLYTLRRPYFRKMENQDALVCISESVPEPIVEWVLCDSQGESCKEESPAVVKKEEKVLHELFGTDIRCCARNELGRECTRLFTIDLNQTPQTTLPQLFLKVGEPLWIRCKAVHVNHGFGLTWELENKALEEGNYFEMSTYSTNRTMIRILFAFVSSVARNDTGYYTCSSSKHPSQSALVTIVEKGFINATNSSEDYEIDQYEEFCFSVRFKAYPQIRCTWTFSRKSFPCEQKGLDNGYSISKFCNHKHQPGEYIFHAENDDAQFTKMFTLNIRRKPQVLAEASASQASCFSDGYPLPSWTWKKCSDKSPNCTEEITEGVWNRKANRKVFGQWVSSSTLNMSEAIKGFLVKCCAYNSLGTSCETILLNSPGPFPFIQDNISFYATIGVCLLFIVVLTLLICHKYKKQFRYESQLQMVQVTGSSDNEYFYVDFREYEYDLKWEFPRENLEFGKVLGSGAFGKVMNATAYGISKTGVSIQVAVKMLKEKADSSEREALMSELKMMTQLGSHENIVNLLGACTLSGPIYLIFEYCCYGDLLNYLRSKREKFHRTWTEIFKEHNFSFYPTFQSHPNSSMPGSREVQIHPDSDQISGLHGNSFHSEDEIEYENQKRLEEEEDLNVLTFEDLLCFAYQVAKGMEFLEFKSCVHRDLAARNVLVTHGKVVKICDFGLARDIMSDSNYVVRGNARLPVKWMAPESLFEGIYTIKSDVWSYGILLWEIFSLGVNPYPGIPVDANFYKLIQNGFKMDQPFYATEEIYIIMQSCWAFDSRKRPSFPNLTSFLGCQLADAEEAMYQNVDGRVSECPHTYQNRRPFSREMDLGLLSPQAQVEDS

In this test the target is Receptor-type tyrosine-protein kinase FLT3 (Homo sapiens) (UniProt P36888). In words: inhibitors of human FLT3 tyrosine kinase – biochemical, radioactive 33P-ATP, powder samples, selectivity assay for CK1d inhibitor project, late-stage follow-up (AID 463076). Conditions: purified FLT3, 33P-ATP Abltide filter-binding assay. In a few lines:
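Material: kinase enzyme in a cell-free radiometric reaction; Compound: 10-point threefold dilution series from 50 µM nominal top; Detection: radiometric filter-binding readout; Buffer or medium: Hepes pH 7.5, MgCl2, DTT, 1% DMSO; Schedule: kinase reaction 120 min at room temperature; Evaluation: IC50 from signal ratio curve; Reagent: 33P-labelled ATP plus peptide substrate.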
In the case of `O=[N+]([O-])c1cccc2[nH]c(CNc3nc(N4CCOCC4)nc4c3ncn4-c3ccsc3)nc12`, the 50% inhibitory concentration (IC50) is 305 nM.

Take `N#Cc1ccc2nc(CNc3nc(N4CCOCC4)nc4c3ncn4-c3ccsc3)[nH]c2c1`: the half-maximal inhibitory concentration (IC50) is 62 nM.

On to `c1ccc2[nH]c(CNc3nc(N4CCOCC4)nc4c3ncn4-c3ccsc3)nc2c1`, for which the IC50 was 100 nM.

For the compound `FC(F)(F)c1cccc2[nH]c(CNc3nc(N4CCOCC4)nc4c3ncn4-c3ccsc3)nc12`, the IC50 was 262 nM.

Take `c1ccc2cc3[nH]c(CNc4nc(N5CCOCC5)nc5c4ncn5-c4ccsc4)nc3cc2c1`: the IC50 is 975 nM.

For the compound `Fc1ccc2nc(CNc3nc(N4CCOCC4)nc4c3ncn4-c3ccsc3)[nH]c2c1`, the half-maximal inhibitory concentration (IC50) is 79 nM.

On to `Clc1ccc2nc(CNc3nc(N4CCOCC4)nc4c3ncn4-c3ccsc3)[nH]c2c1`, for which the IC50 was 301 nM.

Take `COc1ccc2nc(CNc3nc(N4CCOCC4)nc4c3ncn4-c3ccsc3)[nH]c2c1`: the half-maximal inhibitory concentration (IC50) is 14 nM.

Turning to `FC(F)(F)c1ccc2nc(CNc3nc(N4CCOCC4)nc4c3ncn4-c3ccsc3)[nH]c2c1`, the concentration for half-maximal inhibition (IC50) is 509 nM.

`CC(C)n1cnc2c(NCc3nc4c([N+](=O)[O-])cccc4[nH]3)nc(N3CCOCC3)nc21`: the IC50 result is “inactive”.

Regarding `O=[N+]([O-])c1ccc2nc(CNc3nc(N4CCOCC4)nc4c3ncn4-c3ccsc3)[nH]c2c1`, the half-maximal inhibitory concentration (IC50) is 240 nM.

`Cc1ccnc(NC(=O)CCCOc2cc(=O)n(C)c3ccccc23)c1`: the IC50 entry was “inactive”.

In the case of `CCOC(=O)c1cccc2[nH]c(CNc3nc(N4CCOCC4)nc4c3ncn4-c3ccsc3)nc12`, the half-inhibitory concentration (IC50) is 548 nM.
